Data from PMC4629064 (Acta Pharmaceutica Sinica. B, 2014).
Values after ≈ are worked out from the molar mass of the structure shown. Values joined by “and” are separate entries in the source; they are usually repeats but may differ in a detail not shown here. Equal values may be shown once.

Key:
[1] = Solubility of BA and BA–PC in water or octanol; format: physicochemical; conditions: octanol, 37 °C, organic solvent or mixture, thermodynamic from solid
[2] = Oral bioavailability of BA–PC–SMEDDS and BA suspensions; conditions: both, Sprague-Dawley, rat, in vivo, 75 mg
[3] = Caco-2 cell permeation study; format: in vitro ADME; conditions: human, Caco-2, pH 6.8
Caco-2 cells = test: Caco-2 cell permeation study; format: in vitro ADME; conditions: apical to basolateral, 187.5 μg/mL of BA, pH 6.8, 37 °C; mean±SD, n=3
[4] = Dispersible uniformity and stability in water; format: physicochemical; conditions: dispersed in water, 37 °C
In short: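 Free test compound dispersed in water by simple agitation, alongside its phospholipid complex and complex-loaded self-microemulsifying formulation (drug:phospholipid molar ratios 1:1, 1:1.5, 1:2). Samples held at 37 °C in a water bath. Drug in the upper solution quantified by UV spectrophotometry at 316 nm at 0, 4, 8, 12 and 24 h. Bottles inspected visually for bottom precipitate.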

[5] = system: intestine segments (duodenum and jejunum, ileum, colon); test: In situ single-pass intestinal perfusion; format: in vivo, Sprague-Dawley rats; conditions: rat SPIP, 750 μg/mL BA in KR buffer pH 6.0, mean±SD, n=6

In the case of `O=C(O)[C@H]1O[C@@H](Oc2cc3oc(-c4ccccc4)cc(=O)c3c(O)c2O)[C@H](O)[C@@H](O)[C@@H]1O` [BA, 5,6-dihydroxy-4-oxygen-2-phenyl-4H-1-benzopyran-7-β-D-glucopyranoseacid], the solubility at 48 h [1] is reported as 136 ± 12 µg/mL (≈ 305 µM), the AUC [2] is reported as 7610 ± 1580 ng·h/mL and the Cmax [2] is reported as 1840 ± 470 ng/mL. For the same compound, the Tmax [2] was 1.5 h, the Papp A→B at 180 min, 187.5 μg/mL [3] was 0.119 ± 0.092 ×10⁻⁶ cm/s and the Papp B→A at 180 min, 187.5 μg/mL [3] was 0.365 ± 0.096 ×10⁻⁶ cm/s. The efflux ratio at 180 min, 187.5 μg/mL [3] was 3.07, the “Papp through Caco-2 monolayer” value (Caco-2 cells) was 0.037 ×10^−6, cm/s and 0.037±0.012 ×10^−6, cm/s and the “Precipitate at the bottom of the bottles (visual)” value [4] was “precipitates”. For the same compound, the “Concentration of BA in the upper solution, initially” value ([4]; initially) was “nearly zero”, the “Peff, Colon” value ([5]; colon) was 0.506±0.088 ×10^−4, cm/s and the “Peff, Duodenum+jejunum” value ([5]; duodenum+jejunum) was 0.139±0.035 ^⁎ ×10^−4, cm/s. For the same compound, the “Peff, Ileum” value ([5]; ileum) was 0.252±0.081 ^⁎ ×10^−4, cm/s.
